Results on five molecules are retold here after ChEMBL document CHEMBL1125826, “Synthesis and biological activity of 5-amino- and 5-hydroxyquinolones, and the overwhelming influence of the remote N1-substituent in determining the structure-activity relationship” (1991).

What all share (assay type): functional
Experiment [1] concerns Staphylococcus aureus. The experiment is described as follows: Antibacterial activity was determined against gram positive organism, Staphylococcus aureus UC76. An outline of the steps:
(§1)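 MIC (µg/mL) by standard microtitration against a panel of 10 Gram-positive and Gram-negative organisms; values averaged from multiple experiments.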

Experiment [2] has as its system Enterococcus faecalis. The experiment is described as follows: Antibacterial activity was determined against gram positive organism, Streptococcus faecalis MGH-2. Conditions: Enterococcus faecalis; read-out: MIC. An outline of the steps: as §1
In experiment [3] the test system is Streptococcus pyogenes. The experiment is described as follows: The in vivo potency was determined in female charles river CD-1 mice infected with Streptococcus pyogenes after sc administration. Conditions: Streptococcus pyogenes, sc; read-out: PD50. In a few lines: (§2)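 Acute lethal systemic infection in female CD-1 mice, 16 mice per route; single subcutaneous dose given at the time of challenge; median protective dose (PD50, mg/kg) determined.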

Experiment [4] deals with Streptococcus pneumoniae. Description: Antibacterial activity was determined against gram positive organism, Streptococcus pneumoniae SV-1. The settings on record: Streptococcus pneumoniae; read-out: MIC. An outline of the steps: as §1
Experiment [5] relates to Bacteria. Description: Antibacterial activity was determined against gram negative organism, Providencia rettgeri. M1771. The settings on record: Bacteria; read-out: MIC. In a few lines:
as §1

Experiment [6] relates to Streptococcus pyogenes. The experiment is described as follows: The in vivo potency was determined in female charles river CD-1 mice infected with Streptococcus pyogenes after peroral administration. Conditions: Streptococcus pyogenes, po; read-out: PD50. In a few lines: (§3)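 Acute lethal systemic infection in female CD-1 mice, 16 mice per route; single dose given orally by gavage at the time of challenge; median protective dose (PD50, mg/kg) determined.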

Experiment [7] relates to Bacteria. Description: MIC ratio measured as the mean MICs of gram-negative bacteria. In a few lines:
(§4)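 Geometric mean of the microtitration MICs (µg/mL) over the Gram-negative organisms, and separately over the Gram-positive organisms, of the 10-strain panel; individual MICs averaged from multiple experiments.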

Experiment [8] concerns Escherichia coli. Description: Antibacterial activity was determined against gram negative organism, Escherichia coli vogel. Conditions: Escherichia coli; read-out: MIC. In a few lines: as §1
For experiment [9], the system named is Pseudomonas aeruginosa. Description: Antibacterial activity was determined against gram negative organism, Pseudomonas aeruginosa UI-18. The settings on record: Pseudomonas aeruginosa; read-out: MIC. An outline of the steps: as §1
Experiment [10] relates to Enterobacter cloacae. Description: Antibacterial activity was determined against gram negative organism, Enterobacter cloacae MA2646. Conditions: Enterobacter cloacae; read-out: MIC.
Experiment [11] concerns Escherichia coli. Description: The in vivo potency was determined in female charles river CD-1 mice infected with Escherichia coli after sc administration. The settings on record: Escherichia coli, sc; read-out: PD50. In a few lines: as §2
The test system of experiment [12] is Klebsiella pneumoniae. The experiment is described as follows: Antibacterial activity was determined against gram negative organism, Klebsiella pneumoniae MGH-2. Conditions: Klebsiella pneumoniae; read-out: MIC. An outline of the steps:
as §1

The target in experiment [13] is DNA gyrase (Escherichia coli) (UniProt P0AES6+P0AES4). The experiment is described as follows: Minimum inhibitory concentration against Escherichia coli DNA-gyrase in supercoiling assay.
Experiment [14] has as its system Bacteria. Description: MIC ratio measured as the mean MICs of gram-positive bacteria. In a few lines: as §4
The test system of experiment [15] is Escherichia coli. The experiment is described as follows: The in vivo potency was determined in female charles river CD-1 mice infected with Escherichia coli after peroral administration. Conditions: Escherichia coli, po; read-out: PD50. An outline of the steps: as §3
In experiment [16] the test system is Staphylococcus aureus. Description: Antibacterial activity was determined against gram positive organism, Staphylococcus aureus H228. Conditions: Staphylococcus aureus; read-out: MIC. In a few lines:
as §1

Experiment [17] deals with Streptococcus pyogenes. Description: Antibacterial activity was determined against gram positive organism, Streptococcus pyogenes C203. Conditions: Streptococcus pyogenes; read-out: MIC. An outline of the steps:
as §1

[18] abbreviates: Staphylococcus aureus, read-out: MIC.

≈ marks a conversion by molar mass, not a printed value. Some results are limits rather than exact numbers.

Turning to `CC1CN(c2cc3c(cc2F)c(=O)c(C(=O)O)cn3C2CC2)CCN1` (stereo not drawn), the MIC in [1] (setting [18]) was determined as 0.1 µg/mL (≈ 0.29 µM); in [2], 0.4 µg/mL (≈ 1.16 µM); in experiment [4] it was 0.2 µg/mL (≈ 0.579 µM); in [5], 0.1 µg/mL (≈ 0.29 µM); in experiment [8], 0.025 µg/mL (≈ 0.0724 µM); in experiment [9], 0.4 µg/mL (≈ 1.16 µM). In addition, the MIC was found to be 0.025 µg/mL (≈ 0.0724 µM) in [10]; 0.05 µg/mL (≈ 0.145 µM) in experiment [12]; 0.5 µg/mL (≈ 1.45 µM) in [13]; 0.4 µg/mL (≈ 1.16 µM) in experiment [16]; 0.2 µg/mL (≈ 0.579 µM) in experiment [17]. The ED50 in [3] was found to be 12 mg/kg; in experiment [6], 39 mg/kg; in experiment [11] it was 0.4 mg/kg; in experiment [15], 1 mg/kg. For the same molecule, the Geometric mean MIC over Gram-negative bacteria (µg/mL) in experiment [7] was 0.066. Further, in [14], the “Geometric mean MIC over Gram-positive bacteria (µg/mL)” value came to 0.23.
As to `CC1CN(c2c(F)c(O)c3c(=O)c(C(=O)O)cn(C4CC4)c3c2F)CCN1` (stereo not drawn), the MIC came out at 0.1 µg/mL (≈ 0.264 µM) in [1] (setting [18]); 0.8 µg/mL (≈ 2.11 µM) in experiment [2]; 0.4 µg/mL (≈ 1.05 µM) in [4]; 0.2 µg/mL (≈ 0.527 µM) in experiment [5]; 0.05 µg/mL (≈ 0.132 µM) in experiment [8]; 1.6 µg/mL (≈ 4.22 µM) in [9]. The MIC in experiment [10] turned out to be 0.1 µg/mL (≈ 0.264 µM); in experiment [12] it was 0.2 µg/mL (≈ 0.527 µM); in experiment [13], 0.5 µg/mL (≈ 1.32 µM); in [16] it was 0.8 µg/mL (≈ 2.11 µM); in experiment [17], 0.4 µg/mL (≈ 1.05 µM). Besides, the ED50 in experiment [3] is greater than 50 mg/kg; in experiment [6] it was greater than 50 mg/kg; in experiment [11] it was 0.8 mg/kg; in [15], 2 mg/kg. Also, the Geometric mean MIC over Gram-negative bacteria (µg/mL) in experiment [7] was determined as 0.2. For the same molecule, the “Geometric mean MIC over Gram-positive bacteria (µg/mL)” value in [14] was found to be 0.4.
`CC1CN(c2cc3c(c(N)c2F)c(=O)c(C(=O)O)cn3C2CC2)CCN1` (stereo not drawn): the MIC in experiment [1] (setting [18]) is 0.05 µg/mL (≈ 0.139 µM); in [2], 0.2 µg/mL (≈ 0.555 µM); in experiment [4], 0.1 µg/mL (≈ 0.277 µM); in experiment [5] it was 0.1 µg/mL (≈ 0.277 µM); in [8], 0.013 µg/mL (≈ 0.0361 µM); in [9], 0.4 µg/mL (≈ 1.11 µM). Further, the MIC in experiment [10] worked out at 0.025 µg/mL (≈ 0.0694 µM); in experiment [12], 0.025 µg/mL (≈ 0.0694 µM); in experiment [13], 0.5 µg/mL (≈ 1.39 µM); in experiment [16], 0.2 µg/mL (≈ 0.555 µM); in experiment [17] it was 0.2 µg/mL (≈ 0.555 µM). Also, the ED50 in experiment [3] came to 21 mg/kg; in [6], 66 mg/kg; in experiment [11] it was 0.4 mg/kg; in experiment [15], 2 mg/kg. For the same molecule, the Geometric mean MIC over Gram-negative bacteria (µg/mL) in experiment [7] turned out to be 0.058. Further, the “Geometric mean MIC over Gram-positive bacteria (µg/mL)” value in experiment [14] came to 0.13.
As for `Nc1c(F)c(N2CCNCC2)c(Cl)c2c1c(=O)c(C(=O)O)cn2C1CC1`, the MIC was determined as 0.025 µg/mL (≈ 0.0657 µM) in experiment [1] (setting [18]); 0.1 µg/mL (≈ 0.263 µM) in [2]; 0.1 µg/mL (≈ 0.263 µM) in experiment [4]; 0.1 µg/mL (≈ 0.263 µM) in [5]; 0.025 µg/mL (≈ 0.0657 µM) in [8]; 0.8 µg/mL (≈ 2.1 µM) in experiment [9]. The MIC in [10] amounted to 0.025 µg/mL (≈ 0.0657 µM); in experiment [12], 0.05 µg/mL (≈ 0.131 µM); in experiment [13], 1 µg/mL (≈ 2.63 µM); in experiment [16], 0.1 µg/mL (≈ 0.263 µM); in [17], 0.2 µg/mL (≈ 0.525 µM). Moreover, the ED50 in experiment [3] is 10 mg/kg; in [6], 26 mg/kg; in experiment [11], 0.5 mg/kg; in [15], 2 mg/kg. Also, in [7], the Geometric mean MIC over Gram-negative bacteria (µg/mL) amounted to 0.076. Further, the “Geometric mean MIC over Gram-positive bacteria (µg/mL)” value in experiment [14] was determined as 0.087.
Take `CCNCC1CCN(c2c(F)c(N)c3c(=O)c(C(=O)O)cn(C4CC4)c3c2Cl)C1` (stereo not drawn): the MIC in experiment [1] came to 0.025 µg/mL (≈ 0.0591 µM); in experiment [2], 0.1 µg/mL (≈ 0.236 µM); in [4] it was 0.025 µg/mL (≈ 0.0591 µM); in experiment [5], 0.8 µg/mL (≈ 1.89 µM); in [8], 0.1 µg/mL (≈ 0.236 µM); in experiment [9], 1.6 µg/mL (≈ 3.78 µM). Moreover, the MIC in experiment [10] came to 0.2 µg/mL (≈ 0.473 µM); in experiment [12] it was 0.4 µg/mL (≈ 0.946 µM); in experiment [13], 1 µg/mL (≈ 2.36 µM); in experiment [16], 0.1 µg/mL (≈ 0.236 µM); in [17], 0.025 µg/mL (≈ 0.0591 µM). Besides, the ED50 in [3] amounted to 4 mg/kg; in [6], 31 mg/kg; in experiment [11] it was 3 mg/kg; in [15], 32 mg/kg.
